Activity calls are given as the source filed them. No cut-off for these calls is given here.
Tested on: +SA cell
Test: Antiproliferative activity against mouse +SA cells assessed as decrease in cell growth up to 100 uM after 4 days by MTT assay
Type: functional, cell-based
Summary of the method: (§1)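 Highly malignant +SA mouse mammary epithelial cells were grown in serum-free medium with 10 ng/mL EGF and 10 µg/mL insulin as mitogens. Cells were seeded at 5 × 10^4 cells/well, 6 wells per group, and fed medium containing compound over 0.01-1000 µM for 4 days. Viable cell number was read by MTT colorimetric assay and reported as mean cell count/well + SEM.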

SMILES	Activity
CC1=C2CC/C(C)=C/CC/C(C)=C/CC/C(C)=C/[C@@H]2OC1=O	Active
CC1=C2CC/C(C)=C/CC[C@@H](C)C(=O)CC/C(C)=C/[C@@H]2OC1=O	inactive
CC1=C2CC[C@H](C)[C@H]3CC[C@](C)(O)[C@H](CC/C(C)=C/[C@@H]2OC1=O)O3 (mixture of isomers)	inactive
CC1=C2CC[C@@](C)(O)CCC[C@](C)(O)[C@@H]3CC[C@@](C)(C[C@@H]2OC1=O)O3 (relative stereo)	inactive
CC1=C2CC[C@H](C)[C@@H]3CC[C@](C)(O)[C@H](CC/C(C)=C/[C@@H]2OC1=O)O3 (relative stereo)	inactive
CC1=C2CC[C@H](C)[C@@H]3CC[C@](C)(O)[C@H](CC[C@@](C)(O)C[C@@H]2OC1=O)O3 (relative stereo)	inactive
CC1=C2CC[C@]3(C)O[C@@H](CC/C(C)=C/[C@@H]2OC1=O)[C@@](C)(O)CC[C@@H]3Br (relative stereo)	Active
CC1=C2CC[C@]3(C)O[C@@H](CC/C(C)=C/[C@@H]2OC1=O)[C@@](C)(O)CC[C@H]3Br (relative stereo)	inactive

Tested on: +SA cell
Test: Antiproliferative activity against mouse +SA cells assessed as decrease in cell growth at 0 to 10 uM after 4 days by MTT assay
Type: functional, cell-based
Summary of the method: as §1

SMILES	Activity
CC1=C2CC/C(C)=C/CC[C@]3(C)O[C@H]3CC/C(C)=C/[C@@H]2OC1=O	inactive

Tested on: +SA cell
Test: Antiproliferative activity against mouse +SA cells assessed as decrease in cell growth at 100 to 1000 uM after 4 days by MTT assay
Type: functional, cell-based
Summary of the method: as §1

SMILES	Activity
CC1=C2CC/C(C)=C/CC[C@]3(C)O[C@H]3CC/C(C)=C/[C@@H]2OC1=O	Active

Reference: ChEMBL document CHEMBL1148971, “Bioactive rearranged and halogenated semisynthetic derivatives of the marine natural product sarcophine” (J Nat Prod, 2004)
